In brackets after ≈: the same amount, converted by molar mass.
Assays:
Type in all cases: functional
Neisseria meningitidis [1] = experiment: Antimicrobial activity against Neisseria meningitidis harboring rpoB10 H552R mutant allele by Etest
Summary of the method: (§1)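 Rifampin MIC by Etest on meningococcal clinical isolates collected by the participating national laboratories, with MIC read in mg/liter. The rpoB gene of each isolate was sequenced and assigned to an allele. Isolates were serogrouped by agglutination with serogroup-specific antisera.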

Neisseria meningitidis [2] = experiment: Antimicrobial activity against Neisseria meningitidis harboring rpoB11 H552N mutant allele by Etest; summary of the method: as §1
Neisseria meningitidis [3] = experiment: Antimicrobial activity against Neisseria meningitidis harboring rpoB12 H552L mutant allele by Etest; summary of the method: as §1
Neisseria meningitidis [4] = experiment: Antimicrobial activity against Neisseria meningitidis harboring rpoB13 H552Y mutant allele by Etest; summary of the method: as §1
Neisseria meningitidis [5] = experiment: Antimicrobial activity against Neisseria meningitidis harboring rpoB14 S548F mutant allele by Etest; summary of the method: as §1
Neisseria meningitidis [6] = experiment: Antimicrobial activity against Neisseria meningitidis harboring rpoB15 H552N mutant allele by Etest; summary of the method: as §1
Neisseria meningitidis [7] = experiment: Antimicrobial activity against Neisseria meningitidis harboring rpoB16 H552Y mutant allele by Etest; summary of the method: as §1
Neisseria meningitidis [8] = experiment: Antimicrobial activity against Neisseria meningitidis harboring rpoB17 H552Y mutant allele by Etest; summary of the method: as §1
Neisseria meningitidis [9] = experiment: Antimicrobial activity against Neisseria meningitidis harboring rpoB19 S557F mutant allele by Etest; summary of the method: as §1
Neisseria meningitidis [10] = experiment: Antimicrobial activity against Neisseria meningitidis harboring rpoB20 H552Y mutant allele by Etest; summary of the method: as §1
Neisseria meningitidis [11] = experiment: Antimicrobial activity against Neisseria meningitidis harboring rpoB23 S548F mutant allele by Etest; summary of the method: as §1
Neisseria meningitidis [12] = experiment: Antimicrobial activity against Neisseria meningitidis harboring rpoB26 D542N and S557F mutant allele by Etest; summary of the method: as §1
Neisseria meningitidis [13] = experiment: Antimicrobial activity against Neisseria meningitidis harboring rpoB32 H552Y mutant allele by Etest; summary of the method: as §1
Neisseria meningitidis [14] = experiment: Antimicrobial activity against Neisseria meningitidis harboring rpoB36 H552N mutant allele by Etest; summary of the method: as §1
Neisseria meningitidis [15] = experiment: Antimicrobial activity against Neisseria meningitidis harboring rpoB37 G560S mutant allele by Etest; summary of the method: as §1
Neisseria meningitidis [16] = experiment: Antimicrobial activity against Neisseria meningitidis harboring rpoB39 D542V mutant allele by Etest; summary of the method: as §1
Neisseria meningitidis [17] = experiment: Antimicrobial activity against Neisseria meningitidis harboring rpoB44 H552Y mutant allele by Etest; summary of the method: as §1
Neisseria meningitidis [18] = experiment: Antimicrobial activity against Neisseria meningitidis harboring rpoB45 D542V mutant allele by Etest; summary of the method: as §1
Neisseria meningitidis [19] = experiment: Antimicrobial activity against Neisseria meningitidis harboring rpoB46 H552N mutant allele by Etest; summary of the method: as §1
Neisseria meningitidis [20] = experiment: Antimicrobial activity against Neisseria meningitidis harboring rpoB50 S557F mutant allele by Etest; summary of the method: as §1
Neisseria meningitidis [21] = experiment: Antimicrobial activity against Neisseria meningitidis harboring rpoB51 H552Y mutant allele by Etest; summary of the method: as §1
Neisseria meningitidis [22] = experiment: Antimicrobial activity against Neisseria meningitidis harboring rpoB53 G560S mutant allele by Etest; summary of the method: as §1
Neisseria meningitidis [23] = experiment: Antimicrobial activity against Neisseria meningitidis harboring rpoB57 D542N mutant allele by Etest; summary of the method: as §1
Neisseria meningitidis [24] = experiment: Antimicrobial activity against Neisseria meningitidis expressing wild type rpoB1 allele by Etest
Summary of the method: (§2)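 Rifampin MIC by Etest on meningococcal isolates from participating national laboratories, with rpoB sequenced for each isolate. Values are geometric means of MICs over all isolates carrying a given allele that lacks alterations at S548, H552 and S557 and lacks D542V. Only alleles represented by at least five isolates were reported.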

Neisseria meningitidis [25] = experiment: Antimicrobial activity against Neisseria meningitidis expressing wild type rpoB2 allele by Etest; summary of the method: as §2
Neisseria meningitidis [26] = experiment: Antimicrobial activity against Neisseria meningitidis expressing wild type rpoB4 allele by Etest; summary of the method: as §2
Neisseria meningitidis [27] = experiment: Antimicrobial activity against Neisseria meningitidis expressing wild type rpoB5 allele by Etest; summary of the method: as §2
Neisseria meningitidis [28] = experiment: Antimicrobial activity against Neisseria meningitidis expressing wild type rpoB9 allele by Etest; summary of the method: as §2
Neisseria meningitidis [29] = experiment: Antimicrobial activity against Neisseria meningitidis expressing wild type rpoB18 allele by Etest; summary of the method: as §2
Neisseria meningitidis [30] = experiment: Antimicrobial activity against Neisseria meningitidis expressing wild type rpoB27 allele by Etest; summary of the method: as §2
Neisseria meningitidis [31] = experiment: Antimicrobial activity against Neisseria meningitidis expressing wild type rpoB28 allele by Etest; summary of the method: as §2
Neisseria meningitidis [32] = experiment: Antimicrobial activity against Neisseria meningitidis expressing wild type rpoB31 allele by Etest; summary of the method: as §2
Neisseria meningitidis [33] = experiment: Antimicrobial activity against Neisseria meningitidis expressing wild type rpoB34 allele by Etest; summary of the method: as §2
Neisseria meningitidis [34] = experiment: Antimicrobial activity against Neisseria meningitidis expressing wild type rpoB40 allele by Etest; summary of the method: as §2

Compound CO[C@H]1/C=C/O[C@@]2(C)Oc3c(C)c(O)c4c(O)c(c(/C=N/N5CCN(C)CC5)c(O)c4c3C2=O)NC(=O)/C(C)=C\C=C\[C@H](C)[C@H](O)[C@@H](C)[C@@H](O)[C@@H](C)[C@H](OC(C)=O)[C@@H]1C [RIFAMPIN] has an MIC (Neisseria meningitidis [1]) of over 32 µg/mL, an MIC (Neisseria meningitidis [2]) of over 32 µg/mL and an MIC (Neisseria meningitidis [3]) of over 32 µg/mL. The MIC (Neisseria meningitidis [4]) was over 32 µg/mL, the MIC (Neisseria meningitidis [5]) was over 32 µg/mL and the MIC (Neisseria meningitidis [6]) was over 32 µg/mL. For the same compound, the MIC (Neisseria meningitidis [7]) was over 32 µg/mL, the MIC (Neisseria meningitidis [8]) was over 32 µg/mL and the MIC (Neisseria meningitidis [9]) was over 32 µg/mL. For the same compound, the MIC (Neisseria meningitidis [10]) was over 32 µg/mL, the MIC (Neisseria meningitidis [11]) was over 32 µg/mL and the MIC (Neisseria meningitidis [12]) was over 32 µg/mL. The MIC (Neisseria meningitidis [13]) was over 32 µg/mL, the MIC (Neisseria meningitidis [14]) was 8 µg/mL (≈ 9.72 µM) and the MIC (Neisseria meningitidis [15]) was 8 µg/mL (≈ 9.72 µM). For the same compound, the MIC (Neisseria meningitidis [16]) was over 32 µg/mL, the MIC (Neisseria meningitidis [17]) was 256 µg/mL (≈ 311 µM) and the MIC (Neisseria meningitidis [18]) was 256 µg/mL (≈ 311 µM). It also gave an MIC (Neisseria meningitidis [19]) of 256 µg/mL (≈ 311 µM), an MIC (Neisseria meningitidis [20]) of over 32 µg/mL and an MIC (Neisseria meningitidis [21]) of over 32 µg/mL. The MIC (Neisseria meningitidis [22]) was 0.125 µg/mL (≈ 0.152 µM), the MIC (Neisseria meningitidis [23]) was 0.125 µg/mL (≈ 0.152 µM) and the MIC (Neisseria meningitidis [24]) was 0.225 µg/mL (≈ 0.273 µM). For the same compound, the MIC (Neisseria meningitidis [25]) was 0.057 µg/mL (≈ 0.0693 µM), the MIC (Neisseria meningitidis [26]) was 0.089 µg/mL (≈ 0.108 µM) and the MIC (Neisseria meningitidis [27]) was 0.061 µg/mL (≈ 0.0741 µM). It also gave an MIC (Neisseria meningitidis [28]) of 0.065 µg/mL (≈ 0.079 µM), an MIC (Neisseria meningitidis [29]) of 0.024 µg/mL (≈ 0.0292 µM) and an MIC (Neisseria meningitidis [30]) of 0.15 µg/mL (≈ 0.182 µM). The MIC (Neisseria meningitidis [31]) was 0.025 µg/mL (≈ 0.0304 µM), the MIC (Neisseria meningitidis [32]) was 0.015 µg/mL (≈ 0.0182 µM) and the MIC (Neisseria meningitidis [33]) was 0.029 µg/mL (≈ 0.0352 µM). For the same compound, the MIC (Neisseria meningitidis [34]) was 0.034 µg/mL (≈ 0.0413 µM).
